From ChEMBL document CHEMBL3616458, “Synthesis of chiral ND-322, ND-364 and ND-364 derivatives as selective inhibitors of human gelatinase” (Bioorg Med Chem, 2015) come the findings set out here.

For assay [1], the target named is T1, Matrix metalloproteinase-9 (Homo sapiens, UniProt P14780). Nature of the assay: Inhibition of human full length MMP9 using Mca-Pro-Leu-Gly-Leu-Dap(Dnp)-Ala-Arg-NH2 as substrate at 10 uM incubated for 2 hrs prior to testing measured for 15 mins by fluorometric analysis relative to control. An outline of the steps: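 MMP9 (3 nM) preincubated 2 h with inhibitor. Substrate hydrolysis was then followed for 15 min, ex 328/em 393 nm, in 50 mM HEPES pH 7.5, 150 mM NaCl, 5 mM CaCl2, 0.01% Brij-35 and 1% DMSO. Single-concentration screen gave % inhibition. […] Both were means of three experiments.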

The target in assay [2] is T2, Aminopeptidase N (Sus scrofa) (UniProt P15145).
T2 sequence (whole entry): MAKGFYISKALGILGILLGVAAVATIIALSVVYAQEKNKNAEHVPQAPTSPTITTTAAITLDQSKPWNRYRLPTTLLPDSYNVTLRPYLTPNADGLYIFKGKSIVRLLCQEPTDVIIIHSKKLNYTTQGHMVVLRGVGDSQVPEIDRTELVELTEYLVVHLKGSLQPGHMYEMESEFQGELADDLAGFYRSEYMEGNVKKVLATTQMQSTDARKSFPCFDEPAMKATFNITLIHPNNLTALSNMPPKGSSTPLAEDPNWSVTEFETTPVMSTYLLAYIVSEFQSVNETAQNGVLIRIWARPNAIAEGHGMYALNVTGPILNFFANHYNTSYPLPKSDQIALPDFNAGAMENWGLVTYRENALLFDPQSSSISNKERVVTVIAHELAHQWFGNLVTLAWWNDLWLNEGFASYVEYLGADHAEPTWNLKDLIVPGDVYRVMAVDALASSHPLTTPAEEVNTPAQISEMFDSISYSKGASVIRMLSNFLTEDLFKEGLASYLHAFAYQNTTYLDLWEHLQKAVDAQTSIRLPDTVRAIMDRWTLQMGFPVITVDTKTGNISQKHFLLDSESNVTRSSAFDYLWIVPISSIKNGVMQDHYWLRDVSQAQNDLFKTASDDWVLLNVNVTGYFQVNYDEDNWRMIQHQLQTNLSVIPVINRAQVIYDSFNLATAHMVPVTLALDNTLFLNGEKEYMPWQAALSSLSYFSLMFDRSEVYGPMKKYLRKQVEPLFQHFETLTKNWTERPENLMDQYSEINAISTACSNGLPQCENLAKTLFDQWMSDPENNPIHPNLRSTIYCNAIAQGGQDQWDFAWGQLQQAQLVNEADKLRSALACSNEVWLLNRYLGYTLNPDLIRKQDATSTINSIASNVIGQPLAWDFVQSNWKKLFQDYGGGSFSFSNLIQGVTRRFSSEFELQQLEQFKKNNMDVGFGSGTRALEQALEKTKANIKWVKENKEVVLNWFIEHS
Nature of the assay: Inhibition of porcine kidney microsomal APN using L-Leu-para-nitroanilide as substrate at 10 uM incubated for 2 hrs prior to substrate addition measured after 30 mins by plate reader analysis relative to control. The method in brief: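 Porcine kidney microsomal aminopeptidase and inhibitors in 50 mM PBS pH 7.2, preincubated 2 h at 37 °C. L-Leu-p-nitroanilide substrate then added and incubated 30 min at 37 °C. Hydrolysis followed as absorbance change at 405 nm. Single-concentration % inhibition, mean of three experiments.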

Assay [3] has as its target Histone deacetylase (HDAC1 and HDAC2) (Homo sapiens) (UniProt Q13547+Q92769). Nature of the assay: Inhibition of HDAC1/2 in human HeLa cells using Boc-Lys (acetyl)-AMC as substrate at 10 uM incubated for 2 hrs prior to substrate addition measured after 30 mins by fluorescence assay relative to control. Format: cell-based. An outline of the steps:
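HeLa nuclear extract (mainly HDAC1 and HDAC2) as enzyme source in 15 mM Tris–HCl pH 8.0 at 37 °C. Enzyme added to compound solutions, then Boc-Lys(acetyl)-AMC substrate and a further 30 min incubation. Developer containing trypsin and TSA added; fluorescence read 20 min later at 390/460 nm. Single-concentration % inhibition, mean of three experiments.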

For assay [4], the target named is 72 kDa type IV collagenase (Homo sapiens, UniProt P08253). Put plainly: Inhibition of human full length MMP2 using Mca-Pro-Leu-Gly-Leu-Dap(Dnp)-Ala-Arg-NH2 as substrate incubated for 2 hrs prior to testing measured for 15 mins by fluorometric analysis.
The target of assay [5] is T1, Matrix metalloproteinase-9. Nature of the assay: Inhibition of human full length MMP9 using Mca-Pro-Leu-Gly-Leu-Dap(Dnp)-Ala-Arg-NH2 as substrate incubated for 2 hrs prior to testing measured for 15 mins by fluorometric analysis.

Active and inactive are the calls of the source. The calls are words filed in the database; no cut-off is given here.

T1 sequence (P14780 whole entry): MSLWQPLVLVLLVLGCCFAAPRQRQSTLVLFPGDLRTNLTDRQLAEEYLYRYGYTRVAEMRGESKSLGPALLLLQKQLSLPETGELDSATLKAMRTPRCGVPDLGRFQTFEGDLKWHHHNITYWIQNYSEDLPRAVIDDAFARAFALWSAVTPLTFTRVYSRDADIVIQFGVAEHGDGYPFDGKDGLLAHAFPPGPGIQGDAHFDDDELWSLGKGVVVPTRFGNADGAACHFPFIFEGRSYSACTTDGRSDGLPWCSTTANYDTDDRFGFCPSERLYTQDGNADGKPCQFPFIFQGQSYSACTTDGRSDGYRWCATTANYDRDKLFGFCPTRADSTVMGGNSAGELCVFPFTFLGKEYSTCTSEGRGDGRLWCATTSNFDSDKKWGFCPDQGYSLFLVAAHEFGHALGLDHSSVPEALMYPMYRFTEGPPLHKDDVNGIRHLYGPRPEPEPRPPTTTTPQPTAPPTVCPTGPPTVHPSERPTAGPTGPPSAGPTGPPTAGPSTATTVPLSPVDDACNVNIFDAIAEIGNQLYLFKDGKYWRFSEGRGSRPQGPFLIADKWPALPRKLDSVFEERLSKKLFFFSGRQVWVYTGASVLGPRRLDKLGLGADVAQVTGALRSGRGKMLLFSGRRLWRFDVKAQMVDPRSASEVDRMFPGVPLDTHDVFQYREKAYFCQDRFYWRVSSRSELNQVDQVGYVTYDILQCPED
Chain of Histone deacetylase (HDAC1 and HDAC2) (Homo sapiens) (Q13547 whole entry, looked up): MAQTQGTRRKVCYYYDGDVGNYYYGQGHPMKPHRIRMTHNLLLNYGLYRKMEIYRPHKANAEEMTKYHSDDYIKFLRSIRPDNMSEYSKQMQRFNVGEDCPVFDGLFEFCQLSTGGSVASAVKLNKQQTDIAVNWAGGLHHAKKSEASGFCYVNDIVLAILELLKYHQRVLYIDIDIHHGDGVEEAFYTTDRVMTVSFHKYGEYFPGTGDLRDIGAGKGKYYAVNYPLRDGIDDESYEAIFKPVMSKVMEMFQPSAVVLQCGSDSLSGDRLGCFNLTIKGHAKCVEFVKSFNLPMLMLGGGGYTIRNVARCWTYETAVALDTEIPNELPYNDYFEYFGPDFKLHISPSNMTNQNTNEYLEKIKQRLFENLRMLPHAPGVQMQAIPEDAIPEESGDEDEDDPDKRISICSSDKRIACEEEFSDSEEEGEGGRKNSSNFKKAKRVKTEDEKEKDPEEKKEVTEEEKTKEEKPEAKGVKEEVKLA
Chain of Histone deacetylase (HDAC1 and HDAC2) (Homo sapiens) (Q92769 whole entry, looked up): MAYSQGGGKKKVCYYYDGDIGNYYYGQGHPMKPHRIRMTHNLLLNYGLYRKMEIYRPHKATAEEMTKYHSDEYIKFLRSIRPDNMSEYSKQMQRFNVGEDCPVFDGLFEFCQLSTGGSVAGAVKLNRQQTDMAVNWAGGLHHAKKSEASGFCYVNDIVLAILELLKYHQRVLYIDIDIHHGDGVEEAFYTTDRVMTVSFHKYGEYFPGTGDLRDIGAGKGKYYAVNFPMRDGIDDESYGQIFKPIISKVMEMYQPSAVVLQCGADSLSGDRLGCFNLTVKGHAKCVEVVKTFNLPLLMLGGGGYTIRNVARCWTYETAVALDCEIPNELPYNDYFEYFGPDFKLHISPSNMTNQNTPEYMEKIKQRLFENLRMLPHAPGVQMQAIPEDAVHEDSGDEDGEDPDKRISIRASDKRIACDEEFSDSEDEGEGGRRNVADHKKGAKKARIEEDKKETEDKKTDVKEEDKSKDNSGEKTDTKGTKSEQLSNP
Chain of 72 kDa type IV collagenase (P08253 whole entry): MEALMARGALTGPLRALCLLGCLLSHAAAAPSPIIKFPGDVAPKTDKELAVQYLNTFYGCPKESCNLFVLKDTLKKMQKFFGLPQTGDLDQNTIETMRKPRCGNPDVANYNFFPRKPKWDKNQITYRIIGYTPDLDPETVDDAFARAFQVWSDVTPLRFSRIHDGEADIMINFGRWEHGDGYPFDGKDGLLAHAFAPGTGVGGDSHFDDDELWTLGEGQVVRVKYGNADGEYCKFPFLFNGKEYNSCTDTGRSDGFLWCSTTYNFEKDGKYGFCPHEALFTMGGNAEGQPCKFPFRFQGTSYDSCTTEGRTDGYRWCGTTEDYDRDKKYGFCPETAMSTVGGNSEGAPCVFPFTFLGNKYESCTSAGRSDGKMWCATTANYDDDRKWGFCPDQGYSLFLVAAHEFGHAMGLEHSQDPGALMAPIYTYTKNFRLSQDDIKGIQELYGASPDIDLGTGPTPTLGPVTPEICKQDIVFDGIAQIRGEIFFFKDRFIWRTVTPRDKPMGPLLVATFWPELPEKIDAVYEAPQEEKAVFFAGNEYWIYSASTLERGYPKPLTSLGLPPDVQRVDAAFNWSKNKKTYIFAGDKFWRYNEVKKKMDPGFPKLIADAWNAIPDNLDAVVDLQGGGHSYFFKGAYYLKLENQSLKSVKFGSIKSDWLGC

By inhibition is commonly meant how much of the control response was suppressed. In assay [1], `CC(=O)Nc1ccc(Oc2ccc([S@@+]([O-])C[C@@H]3CS3)cc2)cc1` showed an inhibition of 23.7%. Also, the inhibition result in assay [2] and in assay [3] was “inactive” each time.

In turn, `Nc1ccc(Oc2ccc(S(=O)(=O)C[C@@H]3CS3)cc2)cc1` came in with an inhibition in assay [1] of 98.3%. Besides, the inhibition entry in assay [2] and in assay [3] was “inactive” each time.

For the compound `Nc1ccc(Oc2ccc(S(=O)(=O)C[C@H]3CS3)cc2)cc1`, the inhibition in assay [1] was found to be 97.4%. Further, the inhibition result in assay [2] and in assay [3] was “inactive” throughout.

`CC(=O)Nc1ccc(Oc2ccc([S+]([O-])C[C@@H]3CS3)cc2)cc1` (single isomer, unassigned): in assay [1], the inhibition turned out to be 3.4%. The inhibition entry in assay [2] and in assay [3] was “inactive” in each case.

As for `CC(=O)Nc1ccc(Oc2ccc(S(=O)(=O)CC3CS3)cc2)cc1` (racemic), the inhibition in assay [1] was 97.2%. In addition, the inhibition result in assay [2] and in assay [3] was “inactive” in each case.

`Nc1ccc(Oc2ccc(S(=O)(=O)CC3CS3)cc2)cc1` (racemic) came in with an inhibition in assay [1] of 96.7%. The inhibition entry in assay [2] and in assay [3] was “inactive” throughout.

`CC(=O)Nc1ccc(Oc2ccc([S@@+]([O-])C[C@H]3CS3)cc2)cc1` yielded an inhibition in assay [1] of 34.4%. The inhibition result in assay [2] and in assay [3] was “inactive” each time.

The compound `CC(=O)Nc1ccc(Oc2ccc([S+]([O-])C[C@H]3CS3)cc2)cc1` (single isomer, unassigned) returned an inhibition in assay [1] of 24.8%. Also, the inhibition result in assay [2] and in assay [3] was “inactive” in each case.

`CC(=O)Nc1ccc(Oc2ccc(S(=O)(=O)C[C@@H]3CS3)cc2)cc1` came in with an inhibition in assay [1] of 91.1%. Moreover, the inhibition result in assay [2] and in assay [3] was “inactive” each time.

The term IC50 denotes the midpoint of a concentration-inhibition curve. Take `COc1ccc(S(=O)(=O)N(CC(=O)NO)CC(C)C)cc1`: the IC50 amounted to 2 nM in assay [4] and 5.9 nM in assay [5]. Moreover, the inhibition in assay [1] is 100%.

Take `CC(=O)Nc1ccc(Oc2ccc(S(=O)(=O)C[C@H]3CS3)cc2)cc1`: the inhibition in assay [1] came to 96.2%. Further, the inhibition result in assay [2] and in assay [3] was “inactive” in each case.
